CYP2C19 inh – inhibitors of human CYP2C19 | 96,000 tested, 21% active | inhibition, % at 5 µM | CYP2C19 Supersomes, luciferin-H EGE luminescence, 30 min | P33261;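 active = CYP2C19 inhibition above a set limit at 5 µM in the primary screen, cut at about 50% in these data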
CYP2C19 activ – cytochrome P450 2C19 (human) activation. 96,000 tested, under 10 active. recombinant CYP2C19, luciferin-H EGE luminescence; active compounds read high; 0 = fully inhibited enzyme, 1 = untreated enzyme. P33261. activation factor at 5 µM;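 active = activation factor of at least 2 at 5 µM in the primary screen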
HIV Rev-RRE inh – HIV Rev-RRE protein-RNA interaction inhibition; P05866; Rev peptide-RRE RNA binding, FRET; inhibition, % at 8 µM; 97,000 tested, 0.79% active;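 active = inhibition above the screen-wide mean plus 3 SD, cut at about 35% in these data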
Target sequence (P05866 whole entry, looked up): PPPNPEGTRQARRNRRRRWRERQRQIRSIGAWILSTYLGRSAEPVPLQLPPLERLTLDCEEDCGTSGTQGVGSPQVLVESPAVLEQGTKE
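System: Cy5-labelled duplex RRE RNA binding fluorescein-labelled HIV Rev peptide; Signal: fluorescein-to-Cy5 FRET, 480 nm excitation; Also added: labelled Rev peptide; Compound: one concentration, 8 µM nominal; Buffer or medium: HEPES pH 7.5 salt buffer with EDTA; Read-out: % inhibition of FRET ratio versus controls; Schedule: 5 min preincubation and 15 min binding, 25 °C.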
CYP2C9 activ – activators of human CYP2C9 | P11712 | recombinant CYP2C9, luciferin-H conversion, luminescence; active compounds read high; factor 1 = untreated enzyme, 0 = blocked | activation factor at 5 µM | 96,000 tested, 1.4% active;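 active = activation factor of 2 or more for CYP2C9 at a 5 µM dose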
Target sequence (P11712 whole entry, looked up): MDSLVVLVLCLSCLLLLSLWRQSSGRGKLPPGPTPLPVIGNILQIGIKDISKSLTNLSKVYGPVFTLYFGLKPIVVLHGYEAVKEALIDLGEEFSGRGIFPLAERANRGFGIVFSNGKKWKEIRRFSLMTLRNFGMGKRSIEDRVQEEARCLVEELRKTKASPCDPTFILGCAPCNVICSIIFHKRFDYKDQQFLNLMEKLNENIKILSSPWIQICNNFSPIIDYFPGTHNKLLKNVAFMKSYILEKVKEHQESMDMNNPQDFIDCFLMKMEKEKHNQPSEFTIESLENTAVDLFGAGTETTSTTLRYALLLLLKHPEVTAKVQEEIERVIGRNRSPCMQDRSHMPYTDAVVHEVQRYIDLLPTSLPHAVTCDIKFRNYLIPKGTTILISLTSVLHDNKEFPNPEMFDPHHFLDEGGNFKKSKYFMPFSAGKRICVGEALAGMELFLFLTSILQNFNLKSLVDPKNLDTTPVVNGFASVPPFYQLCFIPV
CYP2C9 inhib – blocks human cytochrome P450 2C9; P11712; CYP2C9 Supersomes, luciferin-H conversion, luminescence; inhibition, % at 5 µM; 96,000 tested, 20% active; AID 777;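 active = blocking of liver enzyme CYP2C9 beyond about 50% at 5 µM, limit read from the data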
Cav32 inh – human Cav3.2 channel inhibition, primary screen | AID 449739 | Cav3.2-expressing cells, Fluo-4 calcium fluorescence FDSS; active compounds read low | 100,000 tested, 4% active | B-score at 10 µM;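 active = single-dose well whose peak fluorescence ratio is a statistical outlier from its plate by either plate-standardised score or position-corrected B-score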
A number is an active result; n = inactive; x = no result shown. Rows were chosen to be rich in hits. Some 27% of all compounds tested hit in one or more screens of this group.

SMILES | CYP2C19 inh | CYP2C19 activ | HIV Rev-RRE inh | CYP2C9 activ | CYP2C9 inhib | Cav32 inh
CC(CNCC1CCCO1)COc1ccccc1 (configuration not stated) | n | n | n | n | n | n
Cc1ccccc1S(=O)(=O)Cc1ccc(C(=O)N2CCN(c3cccc(C)c3C)CC2)o1 | n | n | x | n | 73 | n
O=C(c1ccc2ncsc2c1)N1CCN(c2ccc(O)cc2)CC1 | n | n | n | n | n | n
OC12CCCCC1C(c1ccc3c(c1)OCO3)N(Cc1ccc(F)cc1)CC2 (configuration not stated) | 72 | n | n | n | n | -5.9
Cc1ccc(C)c(NS(=O)(=O)c2c(C)nn(C)c2C)c1 | n | n | n | n | n | n
c1ccc2c(c1)nnn2Cc1nnc2sc(-c3ccncc3)nn12 | 78 | n | n | n | 57 | n
CCC(C(=O)NCc1ccccc1OC)n1nc(C)n2c(cc3occc32)c1=O (configuration not stated) | 56 | n | n | n | 63 | n
CC(C)(C)n1nnnc1C(c1ccccc1F)N1CCN(C2CCCC2)CC1 (configuration not stated) | n | n | x | n | n | x
O=C(C1CCN(S(=O)(=O)c2cccc3cccnc23)CC1)N1CCN(c2ccccn2)CC1 | n | n | n | n | n | x
COc1cc([C@H]2[C@@H]3CCCC[C@]3(O)CCN2CC(=O)Nc2ccc(C)cc2)ccc1O | 63 | n | n | n | 74 | n
CCN(CC)C(=O)CSc1nc(N)c(C#N)c(-c2cccs2)c1C#N | x | x | n | x | x | n
O=C(CSc1nnc(Cc2ccccc2)o1)NCc1ccco1 | n | n | n | n | n | n
COc1ccc(N(CC(=O)NCc2ccco2)S(=O)(=O)c2c(C)nn(C)c2C)cc1 | 74.8 | n | n | n | n | n
O=C(OCCNC(=O)c1ccc2ccccc2n1)c1ccc(F)cc1 | n | n | n | n | n | n
COc1ccc(C2CC(c3cccs3)=Nc3ccccc3S2)cc1 (configuration not stated) | x | x | n | x | x | n
CCN1C(=O)c2cccc3c(NC(=O)C(C)(C)C)ccc1c23 | n | n | n | n | n | n
CCC(CC)n1[nH]c(=O)c2c(C)cc(C)nc21 | n | n | n | n | n | n
COC(=O)c1c(-c2ccncc2)csc1NC(=O)c1ccoc1C | 94 | n | n | n | 74 | n
Cc1[nH]c2ccccc2c1Cc1nnc(SCC(=O)NCc2ccco2)o1 | n | n | x | 2.6 | n | n
CC(C)N(Cc1nc(-c2ccc(Cl)cc2)no1)C(=O)C(c1ccccc1)c1ccccc1 | n | n | n | n | 54 | -4.3
COc1cc(NC(=O)C2COc3ccccc3O2)c(OC)cc1Cl (configuration not stated) | 86.0 | n | n | n | 84.0 | -4.46
O=C(Nc1ccccc1C(F)(F)F)N1CCN(c2ccc3nncn3n2)CC1 | n | n | x | n | 72 | n
CCn1c(CNc2ccc(Cl)cc2)nnc1SCC(=O)OC1CCCCC1 | x | x | n | x | x | -8.4
CCN(CC)C(=O)CSc1nc(-c2cccs2)cc(-c2cccs2)c1C#N | x | x | n | x | x | -6
CCOC(=O)c1c(C)oc2c(F)c(F)c(F)c(F)c2c1=O | n | n | n | n | n | x
SMILES | CYP2C19 inh | CYP2C19 activ | HIV Rev-RRE inh | CYP2C9 activ | CYP2C9 inhib | Cav32 inh
N#CC1=C(SCc2ccccc2)NC(=O)CC1c1ccc(O)cc1 (configuration not stated) | 65 | n | n | n | 53 | n
CCN1CCn2c3c(c4cc(C)ccc42)CCCC31 (configuration not stated) | 54 | n | n | n | 52 | n
CCCCCOC(=O)C1=C(C)Nc2nnnn2C1c1ccccc1Cl (configuration not stated) | n | n | n | n | n | n
O=S(=O)(c1ccc(-c2cn3ccccc3n2)cc1)N1CCOCC1 | n | n | n | n | 55 | n
CCCCN(C(=O)NC(=O)Nc1ccccc1OC)S(C)(=O)=O | n | n | n | n | n | n
O=C(COC(=O)CCc1ccc(S(=O)(=O)N2CCOCC2)cc1)Nc1ncc(C(F)(F)F)cc1Cl | n | n | n | n | 54.7 | n
Cc1ccnc2nc(C(=O)N3CCN(S(=O)(=O)c4ccccc4)CC3)nn12 | n | n | n | n | n | n
COc1ccc(C2/C(=C(\O)c3ccc4c(c3)OCCO4)C(=O)C(=O)N2Cc2ccco2)c(OC)c1 (configuration not stated) | x | x | n | x | x | n
CCCCOC(=O)/C(=C\c1ccc([N+](=O)[O-])o1)NC(=O)c1ccccc1 | x | x | n | x | x | n
Cc1ccc(S(=O)(=O)NCCc2ccccc2)cc1 | 96 | n | n | n | 65 | n
OC(COCC1CC=CCC1)Cn1cnc2ccccc21 (configuration not stated) | 72 | n | n | n | n | n
CCOC(=O)c1cnn(-c2ncnc3sc4c(c23)CCC4)c1N | n | n | n | n | n | n
COc1cc(/C=N/NC(=O)CCn2c3ccccc3c3ccccc32)ccc1O | 60 | n | n | n | 65 | n
O=C(c1ccccc1)N1CCN(S(=O)(=O)N2CCCCC2)CC1 | 87 | n | n | n | n | x
C=CCn1c(SCC(=O)Nc2sccc2C(N)=O)nc2sc(C)c(C)c2c1=O | x | x | n | x | x | n
COc1ccc(C(=O)N=c2nc3ccccn3s2)cc1 | 65 | n | x | n | n | n
O=S(=O)(c1ccc(Br)s1)N1CCc2ccccc2C1 | x | x | n | x | x | n
CCNC(=O)CN(c1ccccc1)S(=O)(=O)c1ccc(Cl)cc1 | 69 | n | n | n | n | n
CCc1ccc(C2(C)SC(NC(C)=O)=NN2C(C)=O)cc1 (configuration not stated) | 71 | n | n | n | n | n
C=C(C)CN=c1scc(C)n1/N=C/c1ccco1 | 87.6 | n | n | n | n | n
Fc1cccc(CN2CCN(c3ncccn3)CC2)c1 | n | n | x | n | n | n
CCc1c(C)nc2ncnn2c1N1CCC(C(=O)Nc2ccccc2)CC1 | 95 | n | n | n | 66 | n
O=C(c1cccc(S(=O)(=O)N2CCCCC2)c1)N1CCN(S(=O)(=O)c2ccc(F)cc2)CC1 | n | n | n | n | n | x
C=CCN1C(=O)/C(=C2/Sc3ccccc3N2CCCS(=O)(=O)O)SC1=S | n | n | n | n | 60 | x
COC(=O)c1cn(NC(=O)c2cc(OC)c(OC)c(OC)c2)c(=O)c2ccccc12 | n | n | n | n | n | n
O=C(Cc1cccs1)Nc1ccc(-c2nnc(-c3ccccc3)o2)cc1 | x | x | n | x | x | n
C=CCn1c(SCc2c(C)noc2C)nc2sc3c(c2c1=O)CCCC3 | n | n | n | n | 78 | -3.8
COC(=O)Cn1c(=O)c2c(nc3n2CC(C)CN3c2ccc(C)c(C)c2)n(C)c1=O (configuration not stated) | x | x | x | x | x | n

Screens (PubChem)
